Broadly, the inhibition is the drop in the measured response relative to a control, in per cent.

In ChEMBL document CHEMBL1155459, “On-bead screening of a combinatorial fumaric acid derived peptide library yields antiplasmodial cysteine protease inhibitors with unusual peptide sequences” (J Med Chem, 2009) one finds inhibition data, which are given here for 15 molecules.

Peptide text beside a SMILES is read from it.

In test [1] the target is Rhodesain (Trypanosoma brucei rhodesiense) (UniProt Q95PM0). The test is described as follows: Inhibition of Trypanosoma brucei rhodesiense rhodesain after 12 hrs by fluorescence spectroscopy-based on-bead assay. On the set-up: concentration or dose not given beside the values. As to conditions: concentration not given here. In outline:
(§1)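 Library members on resin (PEGA, theoretical loading 0.40 mmol/g; added as DMSO suspension, 0.64 mM final inhibitor) preincubated with enzyme 12 h, then Cbz-Phe-Arg-AMC 40 μM added; AMC release followed by fluorescence (ex 380/em 460 nm). Kinetics compared with inhibitor-free amino-PEGA resin.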

Test [2] is described as follows: Inhibition of Plasmodium falciparum falcipain-2 after 12 hrs by fluorescence spectroscopy-based on-bead assay. On the set-up: concentration or dose not given beside the values. The conditions noted are these: concentration not given here. In a few lines: as §1

Chain of Rhodesain (Trypanosoma brucei rhodesiense) (Q95PM0 1-450): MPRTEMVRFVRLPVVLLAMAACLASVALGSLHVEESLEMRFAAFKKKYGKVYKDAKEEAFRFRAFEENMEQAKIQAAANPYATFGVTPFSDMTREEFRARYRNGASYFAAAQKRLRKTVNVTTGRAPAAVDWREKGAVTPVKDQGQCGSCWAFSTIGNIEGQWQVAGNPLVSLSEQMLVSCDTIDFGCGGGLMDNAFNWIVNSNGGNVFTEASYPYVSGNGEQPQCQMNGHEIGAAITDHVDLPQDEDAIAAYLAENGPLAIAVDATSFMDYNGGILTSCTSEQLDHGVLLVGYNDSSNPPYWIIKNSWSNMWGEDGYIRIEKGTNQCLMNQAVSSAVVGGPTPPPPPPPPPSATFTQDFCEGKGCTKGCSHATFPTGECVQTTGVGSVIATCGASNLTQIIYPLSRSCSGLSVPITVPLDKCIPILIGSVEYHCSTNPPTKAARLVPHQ

As to `CC[C@H](C)[C@H](NC(=O)[C@H](CNC(C)=O)NC(=O)/C=C/C(=O)N[C@@H](C)C(=O)NCC(=O)N[C@@H](Cc1ccccc1)C(=O)O)C(=O)N[C@H](C(=O)N[C@H](C(N)=O)C(C)C)C(C)C` (HELM PEPTIDE1{[C[C@H](NC(=O)/C=C/C(=O)[*:2])C(=O)NCC(=O)N[C@@H](Cc1ccccc1)C(=O)O].[O=C([C@H](CN[*:3])N[*:1])[*:2]].I.V.V.[am]}|PEPTIDE2{[ac]}$PEPTIDE1,PEPTIDE2,2:R3-1:R2$$$V2.0), the inhibition in test [1] is 49%; in test [2] it was 52%.

With `CC(=O)NC[C@H](NC(=O)/C=C/C(=O)N[C@@H](C)C(=O)NCC(=O)N[C@@H](Cc1ccccc1)C(=O)O)C(=O)N[C@@H](CC(C)C)C(=O)N[C@@H](C)C(=O)N[C@H](C(N)=O)C(C)C` (HELM PEPTIDE1{[C[C@H](NC(=O)/C=C/C(=O)[*:2])C(=O)NCC(=O)N[C@@H](Cc1ccccc1)C(=O)O].[O=C([C@H](CN[*:3])N[*:1])[*:2]].L.A.V.[am]}|PEPTIDE2{[ac]}$PEPTIDE1,PEPTIDE2,2:R3-1:R2$$$V2.0), the inhibition in test [1] was determined as 19%; in test [2], 28%.

In the case of `CC(=O)NC[C@H](NC(=O)/C=C/C(=O)N[C@@H](C)C(=O)NCC(=O)N[C@@H](Cc1ccccc1)C(=O)O)C(=O)N[C@@H](CC(C)C)C(=O)N[C@@H](CC(C)C)C(=O)N[C@H](C(N)=O)C(C)C` (HELM PEPTIDE1{[C[C@H](NC(=O)/C=C/C(=O)[*:2])C(=O)NCC(=O)N[C@@H](Cc1ccccc1)C(=O)O].[O=C([C@H](CN[*:3])N[*:1])[*:2]].L.L.V.[am]}|PEPTIDE2{[ac]}$PEPTIDE1,PEPTIDE2,2:R3-1:R2$$$V2.0), the inhibition in test [1] is 63%; in test [2], 41%.

`CC(=O)NC[C@H](NC(=O)/C=C/C(=O)N[C@@H](C)C(=O)NCC(=O)N[C@@H](Cc1ccccc1)C(=O)O)C(=O)N[C@@H](CC(C)C)C(=O)N[C@H](C(=O)N[C@H](C(N)=O)C(C)C)C(C)C` (HELM PEPTIDE1{[C[C@H](NC(=O)/C=C/C(=O)[*:2])C(=O)NCC(=O)N[C@@H](Cc1ccccc1)C(=O)O].[O=C([C@H](CN[*:3])N[*:1])[*:2]].L.V.V.[am]}|PEPTIDE2{[ac]}$PEPTIDE1,PEPTIDE2,2:R3-1:R2$$$V2.0): the inhibition was 60% in test [1] and 35% in test [2].

Regarding `CC(=O)NC[C@H](NC(=O)/C=C/C(=O)N[C@@H](C)C(=O)NCC(=O)N[C@@H](Cc1ccccc1)C(=O)O)C(=O)N[C@H](C(=O)N[C@@H](C)C(=O)N[C@H](C(N)=O)C(C)C)c1ccccc1` (HELM PEPTIDE1{[C[C@H](NC(=O)/C=C/C(=O)[*:2])C(=O)NCC(=O)N[C@@H](Cc1ccccc1)C(=O)O].[O=C([C@H](CN[*:3])N[*:1])[*:2]].[Phg].A.V.[am]}|PEPTIDE2{[ac]}$PEPTIDE1,PEPTIDE2,2:R3-1:R2$$$V2.0), the results for the inhibition in test [1] and in test [2] were 34% and 35%, respectively.

In the case of `CC(=O)NC[C@H](NC(=O)/C=C/C(=O)N[C@@H](C)C(=O)NCC(=O)N[C@@H](Cc1ccccc1)C(=O)O)C(=O)N[C@H](C(=O)N[C@@H](CC(C)C)C(=O)N[C@H](C(N)=O)C(C)C)c1ccccc1` (HELM PEPTIDE1{[C[C@H](NC(=O)/C=C/C(=O)[*:2])C(=O)NCC(=O)N[C@@H](Cc1ccccc1)C(=O)O].[O=C([C@H](CN[*:3])N[*:1])[*:2]].[Phg].L.V.[am]}|PEPTIDE2{[ac]}$PEPTIDE1,PEPTIDE2,2:R3-1:R2$$$V2.0), the values for the inhibition in test [1] and in test [2] were 56% and 52%, respectively.

With `CC(=O)NC[C@H](NC(=O)/C=C/C(=O)N[C@@H](C)C(=O)NCC(=O)N[C@@H](Cc1ccccc1)C(=O)O)C(=O)N[C@H](C(=O)N[C@H](C(=O)N[C@H](C(N)=O)C(C)C)C(C)C)c1ccccc1` (HELM PEPTIDE1{[C[C@H](NC(=O)/C=C/C(=O)[*:2])C(=O)NCC(=O)N[C@@H](Cc1ccccc1)C(=O)O].[O=C([C@H](CN[*:3])N[*:1])[*:2]].[Phg].V.V.[am]}|PEPTIDE2{[ac]}$PEPTIDE1,PEPTIDE2,2:R3-1:R2$$$V2.0), the inhibition in test [1] is 36%; in test [2] it was 20%.

For `CC(C)[C@H](NC(=O)[C@H](C)NC(=O)[C@H](Cc1ccccc1)NC(=O)[C@H](C)NC(=O)/C=C/C(=O)NCC(=O)NCC(=O)N[C@@H](Cc1ccccc1)C(=O)O)C(N)=O` (HELM PEPTIDE1{[O=C(/C=C/C(=O)[*:2])NCC(=O)NCC(=O)N[C@@H](Cc1ccccc1)C(=O)O].A.F.A.V.[am]}$$$$V2.0), the values for the inhibition in test [1] and in test [2] were 45% and 44%, respectively.

On to `CC(C)C[C@H](NC(=O)[C@H](Cc1ccccc1)NC(=O)[C@H](C)NC(=O)/C=C/C(=O)NCC(=O)NCC(=O)N[C@@H](Cc1ccccc1)C(=O)O)C(=O)N[C@H](C(N)=O)C(C)C` (HELM PEPTIDE1{[O=C(/C=C/C(=O)[*:2])NCC(=O)NCC(=O)N[C@@H](Cc1ccccc1)C(=O)O].A.F.L.V.[am]}$$$$V2.0), for which the inhibition in test [1] stood at 67%; in test [2], 68%.

With `CC(C)[C@H](NC(=O)[C@@H](NC(=O)[C@H](Cc1ccccc1)NC(=O)[C@H](C)NC(=O)/C=C/C(=O)NCC(=O)NCC(=O)N[C@@H](Cc1ccccc1)C(=O)O)C(C)C)C(N)=O` (HELM PEPTIDE1{[O=C(/C=C/C(=O)[*:2])NCC(=O)NCC(=O)N[C@@H](Cc1ccccc1)C(=O)O].A.F.V.V.[am]}$$$$V2.0), the figures for the inhibition in test [1] and in test [2] were 48% and 27%, respectively.

Take `CC[C@H](C)[C@H](NC(=O)[C@H](C)NC(=O)/C=C/C(=O)NCC(=O)NCC(=O)N[C@@H](Cc1ccccc1)C(=O)O)C(=O)N[C@@H](C)C(=O)N[C@H](C(N)=O)C(C)C` (HELM PEPTIDE1{[O=C(/C=C/C(=O)[*:2])NCC(=O)NCC(=O)N[C@@H](Cc1ccccc1)C(=O)O].A.I.A.V.[am]}$$$$V2.0): the values for the inhibition in test [1] and in test [2] were 31% and 54%, respectively.

Regarding `CC[C@H](C)[C@H](NC(=O)[C@H](C)NC(=O)/C=C/C(=O)NCC(=O)NCC(=O)N[C@@H](Cc1ccccc1)C(=O)O)C(=O)N[C@@H](CC(C)C)C(=O)N[C@H](C(N)=O)C(C)C` (HELM PEPTIDE1{[O=C(/C=C/C(=O)[*:2])NCC(=O)NCC(=O)N[C@@H](Cc1ccccc1)C(=O)O].A.I.L.V.[am]}$$$$V2.0), the inhibition in test [1] is 58%; in test [2], 61%.

Regarding `CC[C@H](C)[C@H](NC(=O)[C@H](C)NC(=O)/C=C/C(=O)NCC(=O)NCC(=O)N[C@@H](Cc1ccccc1)C(=O)O)C(=O)N[C@H](C(=O)N[C@H](C(N)=O)C(C)C)C(C)C` (HELM PEPTIDE1{[O=C(/C=C/C(=O)[*:2])NCC(=O)NCC(=O)N[C@@H](Cc1ccccc1)C(=O)O].A.I.V.V.[am]}$$$$V2.0), the inhibition in test [1] was found to be 33%; in test [2] it was 32%.

With `CC(C)C[C@H](NC(=O)[C@H](C)NC(=O)/C=C/C(=O)NCC(=O)NCC(=O)N[C@@H](Cc1ccccc1)C(=O)O)C(=O)N[C@@H](C)C(=O)N[C@H](C(N)=O)C(C)C` (HELM PEPTIDE1{[O=C(/C=C/C(=O)[*:2])NCC(=O)NCC(=O)N[C@@H](Cc1ccccc1)C(=O)O].A.L.A.V.[am]}$$$$V2.0), the inhibition in test [1] was 40%; in test [2] it was 57%.

On to `CC(C)C[C@H](NC(=O)[C@H](C)NC(=O)/C=C/C(=O)NCC(=O)NCC(=O)N[C@@H](Cc1ccccc1)C(=O)O)C(=O)N[C@H](C(=O)N[C@H](C(N)=O)C(C)C)C(C)C` (HELM PEPTIDE1{[O=C(/C=C/C(=O)[*:2])NCC(=O)NCC(=O)N[C@@H](Cc1ccccc1)C(=O)O].A.L.V.V.[am]}$$$$V2.0), for which the results for the inhibition in test [1] and in test [2] were 55% and 29%, respectively.
